One assay has as its system Cryptococcus neoformans. In words: Antifungal activity against Cryptococcus neoformans after 72 hrs by serial dilution method. The format is functional. The gist of the method:
(§1)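 NCCLS broth microdilution in RPMI 1640 buffered with 0.165 M MOPS, with strains from ATCC or clinical isolates. Compounds were dissolved in DMSO and serially diluted in medium. Yeasts were incubated at 35 °C and read at 24 h for Candida or 72 h for C. neoformans. MIC was the lowest concentration giving ≥80% turbidity inhibition versus the growth control.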

Assay [1] has as its system Candida albicans. In words: Antifungal activity against multidrug-resistant Candida albicans after 24 hrs by serial dilution method. The format is functional. The essentials: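 Broth serial dilution in 96-well plates per NCCLS recommendations; RPMI 1640 buffered with 0.165 M MOPS as medium. Compounds dissolved in DMSO, serially diluted in growth medium. Strains from ATCC or clinical isolates. Yeasts incubated at 35 °C, read at 24 h for Candida. MIC = lowest concentration giving turbidity at or below 80% inhibition versus growth control.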

In the next assay the test system is Aspergillus fumigatus. Briefly: Antifungal activity against Aspergillus fumigatus after 7 days by serial dilution method. The format is functional. The conditions noted are these: 168 h. The essentials: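 Filamentous fungus (ATCC or clinical isolate) was tested by NCCLS microdilution in MOPS-buffered (0.165 M) RPMI 1640. Compounds were dissolved in DMSO and serially diluted in medium, and growth was scored at 7 days. MIC was the lowest concentration producing ≥80% inhibition of turbidity compared with the untreated control.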

In another assay the test system is Trichophyton rubrum. Briefly: Antifungal activity against Trichophyton rubrum after 7 days by serial dilution method. The format is functional. The conditions noted are these: 168 h. The gist of the method: (§2)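 Dermatophytes (ATCC or clinical isolates) were tested by NCCLS serial dilution in RPMI 1640 with 0.165 M MOPS, incubated at 28 °C and read at 7 days. Compounds were taken up in DMSO and diluted in medium. MIC was the lowest concentration reducing turbidity by at least 80% relative to the drug-free growth control.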

For assay [2], the system named is Candida albicans. Briefly: Antifungal activity against Candida albicans after 24 hrs by serial dilution method. It is filed as functional. The essentials:
as §1

A further assay concerns Nannizzia gypsea. Briefly: Antifungal activity against Microsporum gypseum after 7 days by serial dilution method. The format is functional. The conditions noted are these: 168 h. The gist of the method:
as §2

A further assay has as its system Candida parapsilosis. Briefly: Antifungal activity against Candida parapsilosis after 24 hrs by serial dilution method. The format is functional, organism-based. The gist of the method: as §1
The test system of a further assay is Candida tropicalis. Briefly: Antifungal activity against Candida tropicalis after 24 hrs by serial dilution method. It is filed as functional. The gist of the method: as §1

Results on seven molecules are retold here after ChEMBL document CHEMBL1154093, “New azoles with potent antifungal activity: design, synthesis and molecular docking” (2009).

As usually defined, the MIC80 is the lowest concentration that inhibits either 80% of growth or 80% of the strains tested, depending on the study.

In brackets after ≈: the same amount, converted by molar mass. Activity calls are given as the source filed them. No cut-off for these calls is given here.

Consider `O=[N+]([O-])c1cccc(OCCCN2CCN(CC(O)(Cn3cncn3)c3ccc(F)cc3F)CC2)c1` (racemic), for which the MIC80 amounted to 0.25 µg/mL (≈ 0.497 µM) with Cryptococcus neoformans; 0.25 µg/mL (≈ 0.497 µM) in the assay on Candida albicans [1]; 32 µg/mL (≈ 63.7 µM) against Aspergillus fumigatus; 0.0625 µg/mL (≈ 0.124 µM) in the assay on Trichophyton rubrum; 0.0625 µg/mL (≈ 0.124 µM) in the assay with Candida albicans [2]; 0.25 µg/mL (≈ 0.497 µM) in the assay with Nannizzia gypsea. The MIC80 with Candida tropicalis stood at 0.0156 µg/mL (≈ 0.031 µM). For the same molecule, in the assay on Candida parapsilosis, the outcome was Active.

Take `OC(CN1CCN(CCCCCOc2ccccc2)CC1)(Cn1cncn1)c1ccc(F)cc1F` (racemic): the MIC80 worked out at 1 µg/mL (≈ 2.06 µM) with Cryptococcus neoformans; 4 µg/mL (≈ 8.24 µM) with Candida albicans [1]; 32 µg/mL (≈ 65.9 µM) against Aspergillus fumigatus; 0.25 µg/mL (≈ 0.515 µM) with Trichophyton rubrum; 0.0625 µg/mL (≈ 0.129 µM) against Candida albicans [2]; 4 µg/mL (≈ 8.24 µM) with Nannizzia gypsea. In the assay on Candida tropicalis, this molecule had an MIC80 of 0.0625 µg/mL (≈ 0.129 µM). In addition, the outcome in the assay with Candida parapsilosis was Active.

On to `CCC(C)n1ncn(-c2ccc(N3CCN(c4ccc(OCC5COC(Cn6cncn6)(c6ccc(Cl)cc6Cl)O5)cc4)CC3)cc2)c1=O` (stereo unspecified) [ITRACONAZOLE], for which the MIC80 against Cryptococcus neoformans is 0.125 µg/mL (≈ 0.177 µM); against Candida albicans [1], above 64 µg/mL; against Aspergillus fumigatus it was 2 µg/mL (≈ 2.83 µM); in the assay on Trichophyton rubrum, 0.125 µg/mL (≈ 0.177 µM); in the assay with Candida albicans [2] it was 0.125 µg/mL (≈ 0.177 µM); in the assay with Nannizzia gypsea, 0.25 µg/mL (≈ 0.354 µM). This molecule gave an MIC80 with Candida tropicalis of 0.125 µg/mL (≈ 0.177 µM). In the assay with Candida parapsilosis, the outcome was Active.

For the molecule `O=[N+]([O-])c1ccccc1OCCCN1CCN(CC(O)(Cn2cncn2)c2ccc(F)cc2F)CC1` (racemic), the MIC80 against Cryptococcus neoformans was 4 µg/mL (≈ 7.96 µM); against Candida albicans [1], 2 µg/mL (≈ 3.98 µM); against Aspergillus fumigatus it was 64 µg/mL (≈ 127 µM); against Trichophyton rubrum it was 1 µg/mL (≈ 1.99 µM); against Candida albicans [2], 0.25 µg/mL (≈ 0.497 µM); with Nannizzia gypsea it was 4 µg/mL (≈ 7.96 µM). The MIC80 against Candida tropicalis turned out to be 0.25 µg/mL (≈ 0.497 µM). Moreover, the result with Candida parapsilosis was Active.

For `OC(CN1CCN(CCCOc2ccc(Cl)cc2)CC1)(Cn1cncn1)c1ccc(F)cc1F` (racemic), the MIC80 in the assay on Cryptococcus neoformans was determined as 0.25 µg/mL (≈ 0.508 µM); in the assay with Candida albicans [1], 0.125 µg/mL (≈ 0.254 µM); against Aspergillus fumigatus, 4 µg/mL (≈ 8.13 µM); in the assay on Trichophyton rubrum it was 0.0156 µg/mL (≈ 0.0317 µM); against Candida albicans [2] it was 0.0156 µg/mL (≈ 0.0317 µM); against Nannizzia gypsea, 0.25 µg/mL (≈ 0.508 µM). In the assay on Candida tropicalis, this molecule came in with an MIC80 of 0.0156 µg/mL (≈ 0.0317 µM). In addition, in the assay with Candida parapsilosis, the result was Active.

Regarding `OC(CN1CCN(CCCOc2ccc(OCc3ccccc3)cc2)CC1)(Cn1cncn1)c1ccc(F)cc1F` (racemic), the MIC80 against Cryptococcus neoformans was found to be 0.25 µg/mL (≈ 0.444 µM); against Candida albicans [1], 32 µg/mL (≈ 56.8 µM); in the assay with Aspergillus fumigatus, 2 µg/mL (≈ 3.55 µM); in the assay with Trichophyton rubrum, 0.0625 µg/mL (≈ 0.111 µM); in the assay on Candida albicans [2], 0.0625 µg/mL (≈ 0.111 µM); in the assay with Nannizzia gypsea, 0.0625 µg/mL (≈ 0.111 µM). This molecule also registered an MIC80 in the assay on Candida tropicalis of 0.0625 µg/mL (≈ 0.111 µM). The result in the assay with Candida parapsilosis was Active.

As to `Cc1ccc(OCCCN2CCN(CC(O)(Cn3cncn3)c3ccc(F)cc3F)CC2)cc1` (racemic), the MIC80 against Cryptococcus neoformans stood at 0.25 µg/mL (≈ 0.53 µM); against Candida albicans [1] it was 0.12 µg/mL (≈ 0.254 µM); against Aspergillus fumigatus, 8 µg/mL (≈ 17 µM); in the assay with Trichophyton rubrum, 0.0625 µg/mL (≈ 0.133 µM); in the assay on Candida albicans [2] it was 0.0156 µg/mL (≈ 0.0331 µM); with Nannizzia gypsea, 0.25 µg/mL (≈ 0.53 µM). In the assay on Candida tropicalis, this molecule gave an MIC80 of 0.0625 µg/mL (≈ 0.133 µM). Also, the outcome in the assay with Candida parapsilosis was Active.
